ChEMBL document CHEMBL2016528, “Synthesis and biological evaluation of bifendate-chalcone hybrids as a new class of potential P-glycoprotein inhibitors” (Bioorg Med Chem, 2012)
Calls of active or inactive are those of the source. The calls are words filed in the database; no cut-off is given here.

What was measured:
[1] = test system: K562; test: Cytotoxicity against human K562 cells after 72 hrs by MTS assay; type: cell-based; conditions: K562, 72 h
Method in brief: (§1)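 Cells (1×10⁴/well) seeded and grown 24 h, then exposed to a range of compound concentrations for 72 h at 37 °C, 5% CO₂. MTS added for 3 h, absorbance read at 490 nm. IC50 = concentration giving 50% growth decrease, taken from dose–response curves; mean of triplicate experiments. K562/A02 is the adriamycin-induced P-gp-overexpressing subline.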

[2] = Cytotoxicity against human K562/A02 cells overexpress P-gp after 72 hrs by MTS assay; type: ADME, cell-based; conditions: K562/A02, 72 h; method in brief: as §1
[3] = test system: K562; test: Induction of rhodamine-123 accumulation in human K562 cells preincubated for 1 hr prior rhodamine 123 addition measured after 30 mins by flow cytometry relative to control; type: functional, cell-based
Method in brief: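 Cells (1×10⁶) pre-incubated with compound or 0.1% DMSO vehicle at 37 °C for 1 h. Rhodamine 123 then added to 0.5 µM for 30 min. Cell-associated fluorescence read by flow cytometry. Fold change = fluorescence divided by that of DMSO control cells; mean ± S.D. of three independent experiments.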

[4] = Growth inhibition of human K562/A02 cells at 10 uM after 72 hrs by MTS assay; type: cell-based; conditions: read-out: GI
Method in brief: (§2)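 K562 and K562/A02 cells given compound alone at 10 µM for 72 h. Survival measured by MTS and expressed as percent of untreated control. Three independent experiments.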

[5] = Growth inhibition of human K562 cells at 10 uM after 72 hrs by MTS assay; type: cell-based; conditions: read-out: GI; method in brief: as §2
[6] = Down regulation of P-gp mRNA level in human K562/A02 cells at 10 uM after 72 hrs by RT-PCR analysis; type: functional, cell-based
[7] = Down regulation of P-gp level in human K562/A02 cells at 10 uM after 72 hrs by Western blotting analysis; type: functional, cell-based
[8] = biological target: T1, ATP-dependent translocase ABCB1 (Homo sapiens, UniProt P08183); test: Inhibition of P-glycoprotein in human K562/A02 cells assessed as potentiation of adriamycin-induced cytotoxicity at 2.5 to 10 uM after 72 hrs by MTS assay; type: cell-based; conditions: k562/a02, 72 h
T1 sequence (P08183 whole entry): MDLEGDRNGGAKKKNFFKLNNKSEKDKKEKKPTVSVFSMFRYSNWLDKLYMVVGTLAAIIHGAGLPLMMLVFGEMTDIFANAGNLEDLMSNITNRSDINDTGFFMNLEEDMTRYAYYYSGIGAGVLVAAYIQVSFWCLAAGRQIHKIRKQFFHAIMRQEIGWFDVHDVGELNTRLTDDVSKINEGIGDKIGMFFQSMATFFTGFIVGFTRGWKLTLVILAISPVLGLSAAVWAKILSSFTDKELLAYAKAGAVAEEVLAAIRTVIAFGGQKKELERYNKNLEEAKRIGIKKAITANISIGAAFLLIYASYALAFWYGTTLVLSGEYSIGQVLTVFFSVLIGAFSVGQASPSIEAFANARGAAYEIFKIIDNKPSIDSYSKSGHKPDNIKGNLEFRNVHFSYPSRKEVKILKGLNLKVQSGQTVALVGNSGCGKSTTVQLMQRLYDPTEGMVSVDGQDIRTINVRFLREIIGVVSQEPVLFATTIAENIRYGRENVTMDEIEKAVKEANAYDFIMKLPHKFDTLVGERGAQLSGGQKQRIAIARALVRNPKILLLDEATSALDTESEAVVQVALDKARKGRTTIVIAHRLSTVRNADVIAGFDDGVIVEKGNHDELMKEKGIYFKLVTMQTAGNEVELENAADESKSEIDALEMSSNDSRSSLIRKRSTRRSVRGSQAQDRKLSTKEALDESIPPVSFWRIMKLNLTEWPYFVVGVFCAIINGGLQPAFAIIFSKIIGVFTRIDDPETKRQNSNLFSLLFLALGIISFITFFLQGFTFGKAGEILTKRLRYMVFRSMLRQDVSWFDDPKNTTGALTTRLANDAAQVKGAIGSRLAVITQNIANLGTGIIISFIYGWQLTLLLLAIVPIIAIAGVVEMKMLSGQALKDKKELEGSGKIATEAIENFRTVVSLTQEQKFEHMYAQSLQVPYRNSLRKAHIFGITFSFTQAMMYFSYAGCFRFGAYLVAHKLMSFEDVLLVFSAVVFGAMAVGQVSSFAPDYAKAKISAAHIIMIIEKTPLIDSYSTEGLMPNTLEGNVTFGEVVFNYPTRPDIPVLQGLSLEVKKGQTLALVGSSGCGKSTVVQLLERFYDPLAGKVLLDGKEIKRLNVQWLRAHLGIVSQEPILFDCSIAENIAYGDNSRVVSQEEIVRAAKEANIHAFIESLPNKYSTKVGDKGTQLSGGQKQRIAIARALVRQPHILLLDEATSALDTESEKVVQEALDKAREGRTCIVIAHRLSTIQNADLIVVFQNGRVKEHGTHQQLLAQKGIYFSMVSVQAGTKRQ
Method in brief: (§3)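 ADR at 3.5 µM (K562/A02) or 0.2 µM (K562), alone or combined with compound at 2.5, 5 or 10 µM, for 72 h. Survival measured by MTS and given as percent growth of untreated control. Mean ± S.D. of three independent experiments; statistics versus ADR alone.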

[9] = test system: P-glycoprotein (P-gp); test: Ratio of IC50 for human K562/A02 cells overexpress P-gp to IC50 for human K562 cells; type: cell-based; conditions: K562/A02 cells overexpressing P-gp and parental K562 cells, read-out: Ratio IC50
[10] = test system: K562/A02; test: Growth inhibition of human K562/A02 cells at 3.5 uM after 72 hrs by MTS assay; type: functional, cell-based; method in brief: as §3
[11] = test system: K562; test: Growth inhibition of human K562 cells at 0.2 uM after 72 hrs by MTS assay; type: functional, cell-based; method in brief: as §3
[12] = test system: K562/A02; test: Inhibition of Pgp-mediated rhodamine 123 efflux in human K562/A02 cells assessed as intracellular rhodamine 123 accumulation at 3.3 uM preincubated for 30 mins measured after 60 mins by fluorescence microscopy relative to control; type: cell-based
Method in brief: (§4)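 Efflux assay: K562/A02 cells incubated 30 min with 0.5 µM rhodamine 123 plus compound (0.33, 3.3 or 10 µM). Cells washed twice with PBS, resuspended in medium and left 60 min at 37 °C to efflux dye. Retained dye viewed by fluorescence microscopy, with flow cytometry in parallel; 0.1% DMSO as vehicle control.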

[13] = test system: K562/A02; test: Inhibition of Pgp-mediated rhodamine 123 efflux in human K562/A02 cells assessed as intracellular rhodamine 123 accumulation preincubated for 30 mins measured after 60 mins by fluorescence microscopy relative to control; type: cell-based; method in brief: as §4
[14] = Cytotoxicity against human K562/A02 cells assessed as survival rate at 10 uM after 72 hrs by MTS assay; type: cell-based; conditions: read-out: Activity; method in brief: as §2
[15] = biological target: T1, ATP-dependent translocase ABCB1; test: Inhibition of P-glycoprotein in human K562/A02 cells assessed as potentiation of adriamycin-induced cytotoxicity by measuring survival rate at 2.5 uM after 72 hrs by MTS assay (reference value: 95%); type: cell-based; conditions: k562/a02, 72 h; method in brief: as §3
[16] = biological target: T1, ATP-dependent translocase ABCB1; test: Inhibition of P-glycoprotein in human K562/A02 cells assessed as potentiation of adriamycin-induced cytotoxicity by measuring survival rate at 5 uM after 72 hrs by MTS assay (reference value: 95%); type: cell-based; conditions: k562/a02, 72 h; method in brief: as §3
[17] = biological target: T1, ATP-dependent translocase ABCB1; test: Inhibition of P-glycoprotein in human K562/A02 cells assessed as potentiation of adriamycin-induced cytotoxicity by measuring survival rate at 10 uM after 72 hrs by MTS assay (reference value: 95%); type: cell-based; conditions: k562/a02, 72 h
[18] = test system: K562; test: Potentiation of adriamycin-induced cytotoxicity against human K562 cells at 2.5 to 10 uM after 72 hrs by MTS assay; type: functional, cell-based; method in brief: as §3
[19] = biological target: T1, ATP-dependent translocase ABCB1; test: Inhibition of P-glycoprotein in human K562/A02 cells assessed as potentiation of adriamycin-induced cytotoxicity at 10 uM preincubated for 24 hrs followed by washout before addition of adriamycin measured after 72 hrs by MTS assay (reference value: 33.59 uM); type: cell-based; conditions: k562/a02, 72 h
Method in brief: (§5)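 K562/A02 cells (1×10⁵/well) cultured overnight, then treated with 10 µM compound for 24 h. Washed three times with PBS and moved to compound-free medium. ADR at various concentrations added 0, 6, 12 or 24 h after removal, then 72 h further incubation. Read by MTS at 490 nm; ADR IC50 derived; mean ± S.E. of triplicates.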

[20] = biological target: T1, ATP-dependent translocase ABCB1; test: Inhibition of P-glycoprotein in human K562/A02 cells assessed as potentiation of adriamycin-induced cytotoxicity at 10 uM preincubated for 24 hrs followed by washout addition of adriamycin at 6 hrs post washout measured after 72 hrs by MTS assay (reference value: 35.15 uM); type: cell-based; conditions: k562/a02, 72 h; method in brief: as §5
[21] = biological target: T1, ATP-dependent translocase ABCB1; test: Inhibition of P-glycoprotein in human K562/A02 cells assessed as potentiation of adriamycin-induced cytotoxicity at 10 uM preincubated for 24 hrs followed by washout addition of adriamycin at 12 hrs post washout measured after 72 hrs by MTS assay (reference value: 54.11 uM); type: cell-based; conditions: k562/a02, 72 h; method in brief: as §5
[22] = biological target: T1, ATP-dependent translocase ABCB1; test: Inhibition of P-glycoprotein in human K562/A02 cells assessed as potentiation of adriamycin-induced cytotoxicity at 10 uM preincubated for 24 hrs followed by washout addition of adriamycin at 24 hrs post washout measured after 72 hrs by MTS assay (reference value: 51.67 uM); type: cell-based; conditions: k562/a02, 72 h; method in brief: as §5
[23] = Effect on P-gp ATPase activity assessed as relative light units at 40 uM by P-gp-GloTM assay (reference value: 242328 +/- 1398 RLU)
[24] = Effect on P-gp ATPase activity assessed as relative light units at 200 uM by P-gp-GloTM assay
Method in brief: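 P-gp ATPase measured by luminescence of remaining ATP; RLU inversely related to ATPase activity. Means of three separate experiments; Student's t test against untreated.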

Molecule | IC50 [1] | IC50 [2] | Activity [3] | inhibition at 72 h, 10 µM [4] | inhibition at 72 h, 10 µM [5] | further results
COC(=O)c1cc(OC)c2c(c1-c1c(/C=C/C(=O)c3cc(OC)ccc3OC)cc(OC)c3c1OCO3)OCO2 | > 200 µM | > 200 µM | inactive | < 10% | < 10% | Activity [6]: inactive; Activity [7]: inactive; inhibition (INH) [8]: Active
COC(=O)c1cc(OC)c2c(c1-c1c(C(=O)OC)cc(OC)c3c1OCO3)OCO2 [BIFENDATE] | > 100 µM | > 100 µM |  |  |  | 
COC(=O)c1cc(OC)c2c(c1-c1c(/C=C/C(=O)c3ccc(OC)cc3OC)cc(OC)c3c1OCO3)OCO2 | > 100 µM | > 100 µM |  |  |  | 
COC(=O)c1cc(OC)c2c(c1-c1c(/C=C/C(=O)c3ccccc3)cc(OC)c3c1OCO3)OCO2 | > 100 µM | > 100 µM |  |  |  | 
COC(=O)c1cc(OC)c2c(c1-c1c(/C=C/C(=O)c3ccc(OC)cc3)cc(OC)c3c1OCO3)OCO2 | > 100 µM | > 100 µM |  |  |  | 
COc1cccc2c1C(=O)c1c(O)c3c(c(O)c1C2=O)C[C@@](O)(C(=O)CO)C[C@@H]3O[C@H]1C[C@H](N)[C@H](O)[C@H](C)O1 [DOXORUBICIN] | 0.43 µM | 46.7 µM |  |  |  | selectivity ratio [9]: 108; growth inhibition (GI) [10]: inactive; growth inhibition (GI) [11]: inactive
COC(=O)c1cc(OC)c2c(c1-c1c(/C=C/C(=O)c3cc(C)ccc3C)cc(OC)c3c1OCO3)OCO2 | > 200 µM | > 200 µM | inactive | < 10% | < 10% | inhibition [12]: Active; inhibition [13]: Dose-dependent effect; viability at 72 h, 10 µM [14]: 95%; Activity [15]: 46%; Activity [16]: 20%; Activity [17]: 5%; Activity [18]: inactive; inhibition (INH) [19]: Active; inhibition (INH) [20]: Active; inhibition (INH) [21]: Active; inhibition (INH) [22]: Active; Activity [6]: inactive; Activity [7]: inactive; RLU [23]: 271000; inhibition (INH) [8]: Active
COC(=O)c1cc(OC)c2c(c1-c1c(/C=C/C(=O)c3ccc(O)cc3)cc(OC)c3c1OCO3)OCO2 | > 100 µM | > 100 µM |  |  |  | 
SODIUM ORTHOVANAD |  |  |  |  |  | RLU [24]: 282000
COC(=O)c1cc(OC)c2c(c1-c1c(/C=C(\C#N)C(=O)c3ccc(C)cc3)cc(OC)c3c1OCO3)OCO2 | 61.3 µM | 48.4 µM |  |  |  | 
COC(=O)c1cc(OC)c2c(c1-c1c(/C=C(\C#N)C(=O)c3ccc(OC)cc3)cc(OC)c3c1OCO3)OCO2 | > 100 µM | 37.2 µM |  |  |  | 
COc1ccc(CCN(C)CCCC(C#N)(c2ccc(OC)c(OC)c2)C(C)C)cc1OC (stereo not given) |  |  | inactive | < 10% | < 10% | Activity [18]: inactive; inhibition (INH) [19]: Active
COC(=O)c1cc(OC)c2c(c1-c1c(/C=C/C(=O)c3ccccc3OC)cc(OC)c3c1OCO3)OCO2 | > 200 µM | > 200 µM | inactive | < 10% | < 10% | Activity [6]: inactive; Activity [7]: inactive; inhibition (INH) [8]: Active
COC(=O)c1cc(OC)c2c(c1-c1c(/C=C(\C#N)C(=O)c3cc(OC)c(OC)c(OC)c3)cc(OC)c3c1OCO3)OCO2 | 60.3 µM | 38.9 µM |  |  |  | 
COC(=O)c1cc(OC)c2c(c1-c1c(/C=C/C(=O)c3ccc([N+](=O)[O-])cc3)cc(OC)c3c1OCO3)OCO2 | 73.4 µM | > 100 µM |  |  |  | 
COC(=O)c1cc(OC)c2c(c1-c1c(/C=C/C(=O)c3cc(OC)c(OC)c(OC)c3)cc(OC)c3c1OCO3)OCO2 | 172 µM | > 200 µM | inactive | < 10% | < 10% | 
